We go through 8 compounds from ChEMBL document CHEMBL5113551, “Fragment-Based Dynamic Combinatorial Chemistry for Identification of Selective α-Glucosidase Inhibitors” (ACS Med Chem Lett, 2022).

Series [1] is described as follows: Inhibition of alpha glucosidase (unknown origin). The arrangement: species or system Homo sapiens.
A short description of series [2]: Cytotoxicity against human HepG2 cells assessed as reduction in cell viability incubated for 24 hrs by CCK8 assay. The class given is toxicity, cell-based. (Tetrazolium dyes change colour on reduction, which living cells bring about.)
Series [3] is filed under the species Homo sapiens. Description: Mixed type of inhibition of alpha glucosidase (unknown origin) using pNPG as substrate by Lineweaver-Burk plot analysis. In short, it runs like this: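 Reaction velocity was measured across a range of substrate concentrations at several inhibitor concentrations. The data were plotted as 1/V versus 1/[S] and fitted linearly (Lineweaver–Burk). The quadrant where the lines intersect assigned the inhibition type, and the enzyme Km was derived from the same plot.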

The species entered for series [4] is Homo sapiens. Description: Non-competitive inhibition of alpha glucosidase (unknown origin) using pNPG as substrate by Dixon plot analysis. In short, it runs like this:
(§1)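 Inhibition kinetics used a slightly modified, previously described method. Reciprocal velocity was plotted against inhibitor concentration at several fixed substrate concentrations (Dixon plot). The competitive constant (Ki) and noncompetitive constant (αKi) were read from this plot.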

Series [5] in a line: Competitive inhibition of alpha glucosidase (unknown origin) using pNPG as substrate by Dixon plot analysis. On the set-up: species or system Homo sapiens. The method, boiled down:
as §1

A further series concerns the target T1, Alpha amylase (Homo sapiens, UniProt P0DUB6).
T1 sequence (P0DUB6 whole entry): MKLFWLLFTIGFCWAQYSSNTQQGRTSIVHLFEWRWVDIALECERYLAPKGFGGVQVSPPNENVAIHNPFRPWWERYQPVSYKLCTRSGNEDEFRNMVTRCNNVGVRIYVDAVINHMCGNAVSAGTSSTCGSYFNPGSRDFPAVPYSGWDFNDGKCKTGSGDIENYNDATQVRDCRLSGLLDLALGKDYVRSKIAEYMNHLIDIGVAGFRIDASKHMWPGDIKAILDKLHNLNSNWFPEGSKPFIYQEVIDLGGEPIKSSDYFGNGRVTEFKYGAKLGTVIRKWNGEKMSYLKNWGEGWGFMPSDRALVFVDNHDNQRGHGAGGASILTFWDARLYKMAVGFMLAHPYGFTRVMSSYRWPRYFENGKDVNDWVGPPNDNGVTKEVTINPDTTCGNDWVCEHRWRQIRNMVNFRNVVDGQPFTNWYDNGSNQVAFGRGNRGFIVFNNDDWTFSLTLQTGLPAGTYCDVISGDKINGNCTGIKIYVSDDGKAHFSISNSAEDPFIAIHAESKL
Description: Inhibition of alpha-amylase (unknown origin).

One may read the IC50 as the concentration at which inhibition is half-maximal. Low readings indicate greater potency in that assay, high ones weaker potency in that assay. The term CC50 denotes the concentration that lowers cell viability or growth by half. What is called Km is the concentration of substrate that gives half-maximal velocity. As usually defined, the Ki is the equilibrium dissociation constant of an inhibitor or competing ligand from its target.

`C[C@H]1O[C@H](O[C@H]2[C@H](O)[C@@H](O)[C@@H](O[C@H]3[C@H](O)[C@@H](O)C(O)O[C@@H]3CO)O[C@@H]2CO)[C@H](O)[C@@H](O)[C@@H]1N[C@H]1C=C(CO)[C@@H](O)[C@H](O)[C@H]1O` (some centres not stated) [ACARBOSE]: the concentration for half-maximal inhibition (IC50) in series [1] was 8.06 µM.
Regarding `Cc1ccc2occ(/C=N/NC(=O)c3cc4ccccc4[nH]3)c(=O)c2c1`, the CC50 at 24 h in series [2] was more than 200 µM. In the series listed under Homo sapiens [3], the Km is 930 µM. Also, the alphaKi in the series filed under Homo sapiens [4] turned out to be 2.75 µM. This compound yielded a Ki in series [5] of 1.98 µM. The IC50 in series [1] is 2.52 µM; at Alpha amylase, more than 200 µM.
In the case of `Cc1ccc(S(=O)(=O)Oc2ccc(/C=N/NC(=O)c3ccc(O)cc3)cc2)cc1`, the half-inhibitory concentration (IC50) (in series [1]; against Alpha amylase) was more than 200 µM each time.
For `Cc1ccc(S(=O)(=O)Oc2ccc(/C=N/NC(=O)Cc3ccccn3)cc2)cc1`, the 50% inhibitory concentration (IC50) (in series [1]; at Alpha amylase) was more than 200 µM throughout.
On to `O=C(N/N=C/c1coc2ccc(O)cc2c1=O)c1cc2ccccc2[nH]1`, for which the CC50 at 24 h in series [2] is more than 200 µM. For the same compound, the IC50 in series [1] was 22.6 µM; at Alpha amylase, 151.46 µM.
On to `Cc1ccc(S(=O)(=O)Oc2ccc(/C=N/NC(=O)c3nc4ccccc4[nH]3)cc2)cc1`, for which the IC50 in series [1] is 168 µM; against Alpha amylase, more than 200 µM.
As to `O=C(N/N=C/c1coc2ccccc2c1=O)c1cc2ccccc2[nH]1`, the CC50 at 24 h in series [2] is more than 200 µM. In addition, the half-maximal inhibitory concentration (IC50) in series [1] stood at 6.49 µM; on Alpha amylase it was 128.1 µM.
As for `O=C(N/N=C/c1coc2ccccc2c1=O)c1nc2ccccc2[nH]1`, the CC50 at 24 h in series [2] was more than 200 µM. The results for the IC50 (in series [1]; against Alpha amylase) were 32.5 µM and more than 200 µM, respectively.
